FGF22 binding: binders of human FGF22 protein, primary screen, FGF22 synaptogenesis inhibitor project, biophysical, thermal shift, single point. Fibroblast growth factor 22 (Homo sapiens), Q9HCT0. recombinant FGF22 thermal shift, SYPRO orange fluorescence; percent of sucrose octasulfate shift, DMSO zero. activity (Tm shift, normalised), % at 9.99 µM. hit rate 1.5% among 340,000. AID 651658, 2012;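 active = mean Tm shift, scaled 0 neutral to 100 positive control, at about 1.3% or above, every replicate too, limit read from the data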
rRNA inh HTS: reduced GFP signal of wild-type E. coli, primary screen, bacterial rRNA inhibitor project, GFP/RFP fluorescence, OD600, single point. E. coli WT GFP vs humanized-ribosome RFP mutants, 24 h; stronger effect = lower value; DMSO median 0, no signal -100. GFP signal change (wild-type ribosome), % (test concentration not listed). hit rate 1.6% among 350,000. AID 720706, 2013;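 active = significant combined selectivity score with lowered wild-type GFP, culture density cut under 30%, mutant RFP and density less affected; inactive = any of these conditions unmet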
Cneo AK release: Cryptococcus neoformans cell lysis inducers, primary screen, AK release luminescence, single concentration; hit rate 0.2% among 360,000; C. neoformans lysis, adenylate kinase release luminescence, 4 h; normalised: neutral wells 0, clomiphene wells 100; lysis activity, % at 15 µM;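 active = mean lysis activity across replicates of at least 80%, whatever share of replicates individually reach that level; inactive = mean lysis activity below 80%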
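Assay system: C. neoformans cells. Amount: yeast cell density of 5 × 10^6 cells/mL. Technique: AK luminescence. Buffer or medium: YPD. Times: static 4 h at 37 °C with compound, 1 h detection. Dosing: single-point compound dose. Read-out: lysis from increased AK signal.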
ERAP1 inh: human ERAP1 aminopeptidase inhibitors, primary screen, biochemical, single point, plate reader | recombinant ERAP1, Leu-AMC fluorescence, 60 min | hit rate 0.15% among 340,000 | inhibition, % at 10.7 µM | Endoplasmic reticulum aminopeptidase 1 (Homo sapiens), Q9NZ08;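 active = mean replicate inhibition of at least 30%, or all replicates individually reaching that 30% level; inactive = mean below 30% and not every replicate reaching it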;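 note: 0% = neutral control wells and 100% = L-leucinethiol positive control wells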
HIV Env fusion: inhibitors of HIV-1 Env-driven cell-cell fusion, primary screen, HeLa-JRFL effector, CEM21 target cells, luciferase; inhibition, % at 12.3 µM; hit rate 1.1% among 360,000; AID 651610, 2012;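 active = mean replicate inhibition score of at least 50 and every replicate individually at or above 50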;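 note: 0% = plate neutral controls and 100% = maraviroc near 300 nM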
PGC1a acetyl inh: inhibitors of PGC1a acetylation signal, primary screen, cell-based, U2OS, AlphaScreen, inhibitor mode; AID 651687, 2012; hit rate 0.17% among 350,000; inhibition, % at 15.6 µM; AlphaScreen anti-acetyl-lysine; with virally co-expressed GCN5 acetyltransferase;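 active = every replicate shows inhibition of at least 40%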;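 note: 0% = neutral control wells and 100% = positive control wells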
An asterisk follows results filed as active; i = inactive; . = not tested or not shown; ! = not confirmed by another sample. Most compounds without a hit are left out; they make up all but 3.5% or so of the library.

SMILES	FGF22 binding	rRNA inh HTS	Cneo AK release	ERAP1 inh	HIV Env fusion	PGC1a acetyl inh
C=C1[C@@H](C)[C@H]2[C@H](Cc3ccccc3)NC(=O)[C@]23OC(=O)/C=C/[C@H](O)CCC[C@@H](C)C/C=C/[C@H]3[C@@H]1O	0	.	0	-2	69*	31
O=[N+]([O-])c1ccc2c(c1)C(c1ccccc1)=NCCN2	0	-6	0	4	23	-2
Cc1cccc(OP(=O)(Nc2ccc(F)cc2)Oc2cccc(C)c2)c1	43*	-33	.	0	10	.
c1ccc(C(OCCN2CCN(c3ncccn3)CC2)c2ccccc2)cc1	0	-32	2	.	12	2
NCCc1c(Cc2ccccc2)[nH]c2ccccc12	0	-20*	2	-3	-6	13
Cc1cc(C(=O)OCC(=O)Nc2cccc(F)c2)c(C)n1C1CC1	0	-23	0	-2	.	.
O=C(Cc1ccccc1)Oc1cccc(N2C(=O)CCC2=O)c1	.	.	1	.	.	.
CC1CC(C)(O)CC(C(O)CC2CC(=O)NC(=O)C2)C1=O (centres undefined)	0	19	.	2	98*	77*
COc1ccc(/C=C2\C(=O)NC(=S)N(C)C2=O)cc1C	0	12	.	34*	-6	11
COc1ccc(NC(c2ccccc2F)P(=O)(Oc2ccccc2)Oc2ccccc2)cc1 (centres undefined)	44*	11	.	3	17	.
COc1ccc(-n2c(/C=C/c3ccc(O)c(O)c3)nc3ccccc3c2=O)cc1	0	-21*	-1	0	-4	.
CN(C)c1ccc(/C=C/[N+](=O)[O-])cc1	0	-18*	.	3	-25	.
COc1ccc(C(CC(=O)c2ccc3c(c2)OCO3)c2c(O)c3ccccc3oc2=O)cc1OC (centres undefined)	1	-30*	-1	6	-29	.
O=C1CN=C(c2ccccc2)c2cc(Br)ccc2N1	0	-23	3	3	-10	26
CNc1ccc2oc(C[C@H]3O[C@@]4(CC[C@H]3C)O[C@H]([C@H](C)C(=O)c3ccc[nH]3)[C@H](C)C[C@H]4C)nc2c1C(=O)O	-1	.	-2	2	90*	1
C=CC[N+]1(C)C2CCC1CC(O)C2 (centres undefined)	0	27	-5	2	7	3
O=C1C(=O)c2ccccc2-c2ccccc21	-1	.	-6	0	91*	38
Clc1cccc(CN2CCCCC2c2cccnc2)c1 (centres undefined)	0	1	-2	-1	.	2
NS(=O)(=O)OC(CCc1ccccc1)C(Cl)(Cl)Cl (centres undefined)	45*	9	-2	4	.	0
O=C(Cc1ccccc1)N1CCCCN2[C@H](C1)[C@@H](c1ccc(C#CC3(O)CCCC3)cc1)[C@@H]2CO	0	1	0	3	.	3
O=P(Nc1cccnc1)(Oc1ccccc1Cl)Oc1ccccc1Cl	0	-33*	.	5	-6	.
COc1cccc(-c2sc3ccccc3c2-c2ccc(OCCN3CCOCC3)cc2)c1	0	11	1	2	14	.
C=C(C)[C@H]1CN[C@H](C(=O)O)[C@H]1CC(=O)O	0	4	-1	-2	-12	1
CC1CCOC(=O)C=CC=CC(=O)OC2CC3OC4C5OC5(C)C(O)CC4(COC(=O)C1O)C2(C)C31CO1 (centres undefined)	0	.	.	-2	59*	77*
COc1ccc(NP(=O)(Oc2cccc(C)c2)Oc2cccc(C)c2)cc1OC	0	-18*	.	11	-82	-16
SMILES	FGF22 binding	rRNA inh HTS	Cneo AK release	ERAP1 inh	HIV Env fusion	PGC1a acetyl inh
COC(=O)C1=C(c2cc3ccccc3s2)C[C@@H]2CC[C@H]1N2C(=O)N1CCCCC1	0	-27	1	7	.	.
Cc1[nH]c2ccc(OCc3ccccc3)cc2c1CCN	0	9	0	-3	-8	2
CC1=CC2OC3CC4OC(=O)C=CC=CC(C(C)O)OCC(O)C5(C)OC5C(=O)OCC2(CC1O)C4(C)C31CO1 (centres undefined)	0	8	.	0	73*	87*
Cc1cccc(OP(=O)(Nc2cccnc2)Oc2cccc(C)c2)c1	.	.	.	.	10	.
COC(=O)[C@@H]1N=C(c2ccc(OC)cc2)O[C@]12C(=O)N(Cc1ccccc1)c1ccccc12	-1	-12	.	.	5	.
CC=CC(C)=CC(C)C(=O)CC(O)CC1CC(=O)NC(=O)C1 (centres undefined)	0	4	.	2	24	.
Cc1cc(C)c(C(=O)CN2CCOCC2)c(C)c1	.	.	-4	.	.	-3
COc1ccc(C(CC(C)=O)c2c(O)c3ccccc3oc2=O)cc1OC (centres undefined)	0	-3	.	5	0	.
CCOc1ccc(-c2cc(C)[n+](CCN3CCOCC3)c(-c3ccc(OCC)cc3)c2)cc1	0	-53*	.	5	8	-9
C[N+]1(C)CCc2cc3c(cc2[C@H]1[C@@H]1OC(=O)c2c1ccc1c2OCO1)OCO3	0	0	2	53*!	19	-19
Cc1nc2c(=O)n(C)c(=O)nc-2n(C)n1	.	.	.	.	.	78*
NC(Cc1ccc(F)cc1)c1csc(Nc2ncccn2)n1 (centres undefined)	0	6	0	10	-3	.
COc1cc2c(cc1OC)C(C1c3cc4c(cc3CCN1C)OCO4)OC2=O (centres undefined)	0	-5	1	0	8	.
CC1=CC(C)CC(C)OC(=O)CC(c2ccc(O)cc2)NC(=O)C(Cc2c(Br)[nH]c3ccccc23)N(C)C(=O)C(C)NC(=O)C(C)C1 (centres undefined)	0	10	.	0	81*	35
CCCCOC(=O)c1ccccc1C(=O)OCCCC	0	10	1	1	.	0
O=c1cccc2n1CC1CC2CN(Cc2ccc3c(c2)OCO3)C1 (centres undefined)	.	.	4	.	-45	-3
COC(=O)C1=C(C(=O)OC)SC2(S1)C(C(=O)OC)=C(C(=O)OC)Sc1c2ssc1=O	0	-23*	.	3	i	.
CCn1nc(-c2ccccc2)nc2c(=O)n(C)c(=O)nc1-2	.	.	.	.	.	-4
Cc1ccsc1/C=C1\C(=O)NC(=S)N(C)C1=O	0	7	0	3	-8	-13
Cc1ccc(C[n+]2c(-c3ccc(C)cc3)cc(-c3ccc(C)cc3)cc2-c2ccc(C)cc2)cc1	.	.	-3	.	.	67*
O=P(Nc1ccccc1)(Oc1ccccc1)Oc1ccccc1	0	-5	-2	2	15	-1
